These results are taken from PMC9057237 (RSC Advances, 2020).

One data set in a line: MTT cell viability assay. As to conditions: rat, RBL-2H3 cells. Type of data set: cell-based, rat. The method, boiled down:
(§1)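 Cells grown in DMEM with 10% FBS, penicillin (100 U mL−1) and streptomycin (100 μg mL−1) at 37 °C under humidified 5% CO2. Pure compounds tested at 1 to 400 μM; viability read by MTT assay. Mean, n = 3, relative to untreated (DMSO) control.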

Data set [1] concerns human neutrophils. Nature of the data set: Superoxide anion generation in fMLF/cytochalasin B-induced human neutrophils. Type of data set: cell-based. The conditions noted are these: for IC50: read-out: Superoxide anion generation IC50. The method in brief: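 Human neutrophils taken from venous blood of healthy volunteers aged 20–30 years. Superoxide from activated cells measured as ferricytochrome c reduction. Pure compounds tested at 0.3–10 μM. Mean ± S.E.M., n = 3–6, vs 0.1% DMSO control; IC50 is the concentration giving 50% inhibition.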

For data set [2], the system named is human neutrophils. Nature of the data set: Elastase release in fMLF/cytochalasin B-induced human neutrophils. Type of data set: cell-based. As to conditions: for inhibition at 10 µM / IC50: Homo sapiens, Neutrophil; for inhibition at 10 µM: read-out: Elastase release % Inhibition; for IC50: read-out: Elastase release IC50. The method, boiled down: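 Neutrophils isolated from venous blood of healthy adult volunteers aged 20–30 years. Release from activated cells measured with MeO-Suc-Ala-Ala-Pro-Val-p-nitroanilide as elastase substrate. Pure compounds tested at 0.3–10 μM. LY294002 as positive control. Mean ± S.E.M., n = 3–6, vs 0.1% DMSO control; IC50 is the concentration giving 50% inhibition.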

The target in a further data set is T1, neutrophil elastase (NE) (Homo sapiens, UniProt P08246).
T1 sequence (P08246 30-247 limits assumed): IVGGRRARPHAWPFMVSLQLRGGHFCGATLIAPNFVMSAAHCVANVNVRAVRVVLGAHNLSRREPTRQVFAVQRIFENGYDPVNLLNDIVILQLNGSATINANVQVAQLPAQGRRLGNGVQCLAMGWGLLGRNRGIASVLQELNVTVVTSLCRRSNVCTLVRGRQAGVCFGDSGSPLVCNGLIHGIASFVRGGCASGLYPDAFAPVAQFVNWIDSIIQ
Nature of the data set: Cell-free elastase enzymatic activity assay. The class given is biochemical. The conditions noted are these: read-out: Inhibition of elastase enzyme activity. The method, boiled down: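 Neutrophils (6 × 10^5 cells per mL) preheated 5 min at 37 °C with CaCl2 (1 mM), primed with CB (1.5 μg mL−1) for 2 min, then fMLF (0.1 μM) to release elastase. Cell-free supernatant taken after centrifugation (1000g, 5 min, 4 °C), warmed to 37 °C and given test compound (10 μM) or DMSO for 2 min. MeO-Suc-Ala-Ala-Pro-Val-p-nitroanilide (100 μM) added for 10 min; A405 read. Mean ± S.E.M., n = 4; t-test.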

The next data set deals with SARS-CoV-2 M^pro. The conditions noted are these: read-out: M^pro inhibition IC50; cited from earlier work.
Data set [3] has as its system RBL-2H3 cells. Nature of the data set: MTT cell viability assay. The class given is cell-based, rat. As to conditions: 100 μM; MTT. The method in brief: as §1
(In general: Tetrazolium assays rely on reduction of a dye to a coloured formazan, in cell work by metabolically active cells.)

The test system of data set [4] is RBL-2H3 cells. Briefly: A23187-induced degranulation. The class given is cell-based, rat. As to conditions: mean ± S.E.M.
Data set [5] deals with RBL-2H3 cells. Nature of the data set: Antigen-induced degranulation. The class given is cell-based, rat. As to conditions: for % Inhibition of antigen-induced degranulation: mean ± SEM.
Data set [6] concerns human neutrophil elastase. As to conditions: read-out: Human neutrophil elastase IC50; previous study; cited from earlier work.
The mark [7] stands for this setting: Homo sapiens, Neutrophil, read-out: Superoxide anion generation % Inhibition.
[8] abbreviates: at 10 μM, fMLF/CB-induced human neutrophils, mean ± S.E.M.

In general, viability refers to a per cent measure of how many cells are alive, often set against a control. High values mean better survival, low ones a greater loss of cells. `CN1CCCC(n2nc(Cc3ccc(Cl)cc3)c3ccccc3c2=O)CC1` (stereo not drawn) [Azelastine, reference compound]: in the data set “MTT cell viability assay”, the viability at 20 µM was greater than 90%.
Turning to `COc1cc(O)c2c(=O)c(OC)c(-c3ccc(O)cc3)oc2c1` [Compound 7, kumatakenin], the inhibition at 10 µM with human neutrophils [1] (setting [7]) was 24.1 ± 2.75%; in the data set on human neutrophils [2], 22.9 ± 4.29%; on neutrophil elastase (NE), 20.3 to 27.1%. Further, the IC50 was greater than 10 µM in the data set on human neutrophils [1] (Homo sapiens, Neutrophil) and greater than 10 µM in the data set with human neutrophils [2]. This molecule also came in with a viability at 100 µM in “MTT cell viability assay” greater than 90%.
For `COc1cc(O)c2c(=O)c(OC)c(-c3ccc(O)c(OC)c3)oc2c1` [Compound 9, pachypodol], the inhibition at 10 µM was 67.5 ± 4.55% with human neutrophils [1] (setting [7]), 31.6 ± 5.02% with human neutrophils [2] and 20.3 to 27.1% at neutrophil elastase (NE). The IC50 was 6.07 ± 0.65 µM in the data set with human neutrophils [1] (Homo sapiens, Neutrophil) and greater than 10 µM with human neutrophils [2]. The molecule further registered a viability at 100 µM in “MTT cell viability assay” greater than 90%.
`O=c1c(-c2ccc(O)cc2)coc2cc(O)cc(O)c12` [Genistein, reference compound]: the inhibition at 3 µM in the data set with human neutrophils [1] (setting [7]) is 67%. In addition, in the data set on human neutrophils [1] (Homo sapiens, Neutrophil), the IC50 was determined as 1.52 ± 0.17 µM. In the data set on human neutrophils [2], the inhibition at 10 µM was found to be 31.6 ± 7.29% and the IC50 came to 16.3 ± 4.26 µM.
As to `O=c1cc(-c2ccc(O)c(-c3c(O)cc(O)c4c(=O)cc(-c5ccc(O)cc5)oc34)c2)oc2cc(O)cc(O)c12` [amentoflavone], the IC50 in the data set with SARS-CoV-2 M^pro is 8.3 µM.
For the molecule penduletin [Compound 8], the “Superoxide anion generation % Inhibition” value in the data set on human neutrophils [1] (setting [8]) was 73.76 ± 5.24%. For the same molecule, in the data set with human neutrophils [2] (setting [8]), the “Elastase release % Inhibition” value was 33.00 ± 7.94%. For the same molecule, the “% Viability, RBL-2H3” value in the data set on RBL-2H3 cells [3] is greater than 90%. Moreover, the “% Inhibition of A23187-induced degranulation” value was found to be 4.8 ± 3.9% in the data set on RBL-2H3 cells [4] (1 μM) and 25.1 ± 7.3% in the data set on RBL-2H3 cells [4] (10 μM). For the same molecule, the “% Inhibition of antigen-induced degranulation” value turned out to be 33.9 ± 8.6 % in the data set with RBL-2H3 cells [5] (1 μM) and 85.8 ± 5.1 % in the data set with RBL-2H3 cells [5] (10 μM). Moreover, the IC50 was 3.8 µM in the data set with RBL-2H3 cells [5] (read-out: Antigen-induced degranulation IC50) and 65.4 µM in data set [6].
